{"source": "PubChem BioAssay AID504409", "about": "(Broad Institute, 2011)", "note": "Results filed as inconclusive are left out. The source made the active and inactive calls.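 Rule for the calls: active = fitted curve reaches caspase activation of 10% of the positive control signal in every replicate test; inconclusive = tests disagree, or a test had a flat mid-level or poor fit; inactive = every replicate test called inactive.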"}
{"system": "MEF Flag-A1-IRES-BIM, caspase-Glo luminescence, 3 h", "test": "apoptosis induction in A1/BIM co-expressing fibroblasts – cell-based, Flag-A1-IRES-BIM MEF, luminescence, dry powder, set 3, orthogonal assay for A1 inhibitor project, dose response (AID 504409)", "settings": "not given", "in_short": "(§1)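 Test system – mouse embryonic fibroblasts primed with alternate Flag-A1-IRES-BIM construct · Amount – 2500 cells/well · Buffer or medium – RPMI-1640, 10% heat-inactivated FBS · Times – 3 h exposure (37 °C, 5% CO2), 1 h room-temperature detection · Signal – luminescence with CaspaseGlo reagent diluted 1:1 in 50 mM HEPES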", "units": {"AC10": "µM"}}
{"smiles": "COCCn1c(=O)c([N+](=O)[O-])c(Sc2ccc(C)cc2)c2ccccc21", "AC10": 15.5}
{"smiles": "CCn1c(=O)c([N+](=O)[O-])c(Cl)c2ccccc21", "AC10": 1.49}
{"smiles": "CC1(C)CCC(c2ccc(Cl)cc2)=C(CN2CCN(c3ccc(C(=O)NS(=O)(=O)c4ccc(N[C@H](CCN5CCOCC5)CSc5ccccc5)c(S(=O)(=O)C(F)(F)F)c4)cc3)CC2)C1", "AC10": 0.689}
{"smiles": "O=c1[nH]c2ccccc2c(Cl)c1[N+](=O)[O-]", "AC10": 3.38}
{"smiles": "Cn1c(=O)c([N+](=O)[O-])c(Cl)c2ccccc21", "AC10": 1.84}
{"smiles": "Cn1c(=O)c([N+](=O)[O-])c(S(C)(=O)=O)c2ccccc21", "AC10": 3.06}
{"smiles": "Cc1ccc(S(=O)(=O)c2c([N+](=O)[O-])c(=O)n(C)c3ccccc23)cc1", "AC10": 4.11}
{"smiles": "Cn1c(=O)c([N+](=O)[O-])c(Sc2ccccn2)c2ccccc21", "AC10": 3}
{"smiles": "COCCn1c(=O)c([N+](=O)[O-])c(Cl)c2ccccc21", "AC10": 1.46}
{"system": "not listed separately", "test": "apoptosis induction in A1/BIM co-expressing fibroblasts – cell-based, Flag-A1-IRES-BIM MEF, luminescence, dry powder, set 3, orthogonal assay for A1 inhibitor project, dose response (AID 504409)", "settings": "MEF Flag-A1-IRES-BIM, caspase-Glo luminescence, 3 h; at 35 µM (top of the series)", "in_short": "as §1"}
{"smiles": "COCCn1c(=O)c(Sc2ccc(C)cc2)c(Sc2ccc(C)cc2)c2ccccc21", "caspase activation": "-0.209% (inactive)"}
{"smiles": "COc1c([N+](=O)[O-])c(=O)n(C)c2ccccc12", "caspase activation": "1.51% (inactive)"}
{"smiles": "CCn1c(=O)c([N+](=O)[O-])c(Sc2ccc(C)cc2)c2ccccc21", "caspase activation": "1.63% (inactive)"}
{"smiles": "Cc1ccc(Sc2c(Sc3ccc(C)cc3)c3ccccc3n(Cc3ccccc3)c2=O)cc1", "caspase activation": "-0.908% (inactive)"}
{"smiles": "COc1ccc(CCNc2nc(N3CCCC3)nc(N3CCCC3)n2)cc1OC", "caspase activation": "-0.336% (inactive)"}
{"smiles": "O=c1[nH]c2ccccc2c(O)c1[N+](=O)[O-]", "caspase activation": "0.941% (inactive)"}
{"smiles": "COc1ccc(N2CCN(c3nc(NCCc4ccc(OC)c(OC)c4)nc(N4CCOCC4)n3)CC2)cc1", "caspase activation": "0.186% (inactive)"}
{"smiles": "O=C(COc1ccc(Cl)cc1Cl)NNc1nc(N2CCOCC2)nc(N2CCOCC2)n1", "caspase activation": "-1.06% (inactive)"}
{"smiles": "Cc1ccc(Sc2c(Sc3ccc(C)cc3)c3ccccc3n(C)c2=O)cc1", "caspase activation": "-0.308% (inactive)"}
{"smiles": "C/C(=N\\Nc1nc(N2CCCCC2)nc(N2CCCCC2)n1)c1ccc(F)cc1", "caspase activation": "0.551% (inactive)"}
{"smiles": "CCn1c(=O)c(Sc2ccc(C)cc2)c(Sc2ccc(C)cc2)c2ccccc21", "caspase activation": "2.86% (inactive)"}
{"smiles": "COc1nc2ccccc2c(Sc2ccc(C)cc2)c1[N+](=O)[O-]", "caspase activation": "2.16% (inactive)"}
{"smiles": "COc1ccc(CCNc2nc(N3CCOCC3)nc(N3CCOCC3)n2)cc1OC", "caspase activation": "0.077% (inactive)"}
{"smiles": "Cn1c(=O)c(Sc2ccccn2)c(Sc2ccccn2)c2ccccc21", "caspase activation": "1.87% (inactive)"}
